Laboratory results: ChEMBL document CHEMBL1146533, “Antimicrobial and antiparasitic (+)-trans-hexahydrodibenzopyrans and analogues from Machaerium multiflorum” (J Nat Prod, 2003)
In brackets after ≈: the same amount, converted by molar mass. Activity calls are given as the source filed them. The rule behind the calls is not given here.

Key:
Candida albicans [1] = test: Antimicrobial activity against Candida albicans ATCC 90028 by modified NCCLS method; type: functional, organism-based
Aspergillus fumigatus [2] = test: Antimicrobial activity against Aspergillus fumigatus ATCC 90906 by modified NCCLS method; type: functional, organism-based
Cryptococcus neoformans = test: Antimicrobial activity against Cryptococcus neoformans ATCC 90113 by modified NCCLS method; type: functional, organism-based
[3] = system: Mycobacterium intracellulare; test: Antimicrobial activity against Mycobacterium intracellular by Alamar blue assay; type: functional, organism-based
Staphylococcus aureus [4] = test: Antimicrobial activity against methicillin-resistant Staphylococcus aureus ATCC 43300 by modified NCCLS method; type: functional, organism-based
Staphylococcus aureus [5] = test: Antimicrobial activity against Staphylococcus aureus ATCC 29213 by modified NCCLS method; type: functional, organism-based
Candida albicans [6] = test: Antifungal activity against Candida albicans ATCC 90028 at 50 ug/mL by modified NCCLS method; type: functional, organism-based
[7] = system: Mycobacterium intracellulare; test: Antimicrobial activity against Mycobacterium intracellular at 50 ug/mL by Alamar blue assay; type: functional
Aspergillus fumigatus [8] = test: Antimicrobial activity against Aspergillus fumigatus ATCC 90906 at 50 ug/mL by modified NCCLS method; type: functional, organism-based
[9] = Selectivity index, ratio of IC50 for african green monkey (Cercopithecus aethiops) Vero cells to IC50 for chloroquine-sensitive Plasmodium falciparum D6; type: toxicity, cell-based; details: read-out: Ratio IC50
How it was run: (§1)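 Selectivity index calculated as IC50 in Vero cells divided by IC50 against P. falciparum.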

Plasmodium falciparum [10] = test: Antimalarial activity against chloroquine-resistant Plasmodium falciparum W2; type: functional, organism-based
[11] = Selectivity index, ratio of IC50 for african green monkey (Cercopithecus aethiops) Vero cells to IC50 for chloroquine-sensitive Plasmodium falciparum W2; type: toxicity, cell-based; details: read-out: Ratio IC50; how it was run: as §1
Vero = test: Cytotoxicity against african green monkey Vero cells at 4.7 ug/mL; type: cell-based; details: chlorocebus sabaeus
Leishmania donovani = test: Antileishmanial activity against Leishmania donovani promastigotes after 72 hrs; type: functional, organism-based
Plasmodium falciparum [12] = test: Antimalarial activity against chloroquine-sensitive Plasmodium falciparum D6; type: functional, organism-based

SMILES: C[C@@H]1[C@H](O)[C@@H](C)/C=C/C=C/C=C/C=C/C=C/C=C/C=C/[C@H](O[C@@H]2O[C@H](C)[C@@H](O)[C@H](N)[C@@H]2O)C[C@@H]2O[C@](O)(C[C@@H](O)C[C@@H](O)[C@H](O)CC[C@@H](O)C[C@@H](O)CC(=O)O[C@H]1C)C[C@H](O)[C@H]2C(=O)O [AMPHOTERICIN B]
- MIC (Candida albicans [1]): 0.31 µg/mL (≈ 0.335 µM)
- MIC (Aspergillus fumigatus [2]): 1.25 µg/mL (≈ 1.35 µM)
- MIC (Cryptococcus neoformans): 0.63 µg/mL (≈ 0.682 µM)

SMILES: O=C(O)c1cn(C2CC2)c2cc(N3CCNCC3)c(F)cc2c1=O [CIPROFLOXACIN]
- IC50 [3]: 0.45 µg/mL (≈ 1.36 µM)
- MIC [3]: 0.63 µg/mL (≈ 1.9 µM)
- MBC (Staphylococcus aureus [4]): 0.31 µg/mL (≈ 0.936 µM)
- MIC (Staphylococcus aureus [4]): 0.31 µg/mL (≈ 0.936 µM)
- IC50 (Staphylococcus aureus [5]): 0.15 µg/mL (≈ 0.453 µM)

SMILES: C=C(C)[C@H]1CC[C@H](C)C[C@@H]1c1c(O)cc(/C=C/c2ccccc2)cc1O [MACHAERIDIOL A]
- IC50 (Candida albicans [1]): 3.5 µg/mL (≈ 10 µM)
- MIC (Candida albicans [1]): 50 µg/mL (≈ 143 µM)
- IC50 [3]: 7 µg/mL (≈ 20.1 µM)
- MIC [3]: 12.5 µg/mL (≈ 35.9 µM)
- MIC (Aspergillus fumigatus [2]): 12.5 µg/mL (≈ 35.9 µM)
- Activity (Candida albicans [6]): inactive
- MBC [7]: 50 µg/mL (≈ 143 µM)
- IC50 (Staphylococcus aureus [4]): 1 µg/mL (≈ 2.87 µM)
- MBC (Staphylococcus aureus [4]): 3.13 µg/mL (≈ 8.98 µM)
- MIC (Staphylococcus aureus [4]): 1.56 µg/mL (≈ 4.48 µM)
- IC50 (Staphylococcus aureus [5]): 1 µg/mL (≈ 2.87 µM)
- MBC (Staphylococcus aureus [5]): 3.13 µg/mL (≈ 8.98 µM)
- MIC (Staphylococcus aureus [5]): 1.56 µg/mL (≈ 4.48 µM)
- Activity (Cryptococcus neoformans): inactive
- IC50 (Cryptococcus neoformans): 15 µg/mL (≈ 43 µM)
- Activity (Aspergillus fumigatus [8]): inactive

SMILES: C=C(C)[C@H]1CC[C@H](C)C[C@@H]1c1c(O)cc(/C=C/c2ccccc2O)cc1O [MACHAERIDIOL B]
- IC50 (Candida albicans [1]): 2 µg/mL (≈ 5.49 µM)
- MIC (Candida albicans [1]): 6.25 µg/mL (≈ 17.1 µM)
- Activity [3]: inactive
- selectivity ratio [9]: > 7.4
- MIC (Aspergillus fumigatus [2]): 10 µg/mL (≈ 27.4 µM)
- Activity (Candida albicans [6]): inactive
- IC50 (Staphylococcus aureus [4]): 2 µg/mL (≈ 5.49 µM)
- MBC (Staphylococcus aureus [4]): 6.25 µg/mL (≈ 17.1 µM)
- MIC (Staphylococcus aureus [4]): 6.25 µg/mL (≈ 17.1 µM)
- IC50 (Staphylococcus aureus [5]): 2.6 µg/mL (≈ 7.13 µM)
- MBC (Staphylococcus aureus [5]): 6.25 µg/mL (≈ 17.1 µM)
- MIC (Staphylococcus aureus [5]): 6.25 µg/mL (≈ 17.1 µM)
- IC50 (Plasmodium falciparum [10]): 0.22 µg/mL (≈ 0.604 µM)
- selectivity ratio [11]: > 22
- IC50 (Cryptococcus neoformans): 3.5 µg/mL (≈ 9.6 µM)
- Activity (Vero): Non-toxic
- IC50 (Leishmania donovani): 0.9 µg/mL (≈ 2.47 µM)
- IC90 (Leishmania donovani): 8 µg/mL (≈ 21.9 µM)
- IC50 (Plasmodium falciparum [12]): 0.64 µg/mL (≈ 1.76 µM)
- Activity (Aspergillus fumigatus [8]): inactive

SMILES: C=C(C)[C@H]1CC[C@H](C)C[C@@H]1c1c(O)cc(-c2cc3ccccc3o2)cc1O [MACHAERIDIOL C]
- IC50 (Candida albicans [1]): 45 µg/mL (≈ 124 µM)
- IC50 [3]: 10 µg/mL (≈ 27.6 µM)
- MIC [3]: 25 µg/mL (≈ 69 µM)
- selectivity ratio [9]: > 1.4
- Activity (Aspergillus fumigatus [2]): inactive
- Activity [7]: inactive
- IC50 (Staphylococcus aureus [4]): 3.5 µg/mL (≈ 9.66 µM)
- MBC (Staphylococcus aureus [4]): 12.5 µg/mL (≈ 34.5 µM)
- MIC (Staphylococcus aureus [4]): 6.25 µg/mL (≈ 17.2 µM)
- IC50 (Staphylococcus aureus [5]): 3 µg/mL (≈ 8.28 µM)
- MBC (Staphylococcus aureus [5]): 12.5 µg/mL (≈ 34.5 µM)
- MIC (Staphylococcus aureus [5]): 6.25 µg/mL (≈ 17.2 µM)
- IC50 (Plasmodium falciparum [10]): 2.5 µg/mL (≈ 6.9 µM)
- selectivity ratio [11]: > 1.9
- IC50 (Cryptococcus neoformans): 25 µg/mL (≈ 69 µM)
- Activity (Vero): Non-toxic
- IC50 (Leishmania donovani): 3 µg/mL (≈ 8.28 µM)
- IC90 (Leishmania donovani): 10 µg/mL (≈ 27.6 µM)
- IC50 (Plasmodium falciparum [12]): 3.3 µg/mL (≈ 9.1 µM)

SMILES: C[C@H]1CC[C@H]2[C@H](C1)c1c(O)cc(/C=C/c3ccccc3O)cc1OC2(C)C [MACHAERIOL C]
- IC50 (Candida albicans [1]): 20 µg/mL (≈ 54.9 µM)
- IC50 [3]: 20 µg/mL (≈ 54.9 µM)
- selectivity ratio [9]: 1.6
- MIC (Aspergillus fumigatus [2]): 100 µg/mL (≈ 274 µM)
- IC50 (Staphylococcus aureus [4]): 0.7 µg/mL (≈ 1.92 µM)
- MBC (Staphylococcus aureus [4]): 12.5 µg/mL (≈ 34.3 µM)
- MIC (Staphylococcus aureus [4]): 1.56 µg/mL (≈ 4.28 µM)
- IC50 (Staphylococcus aureus [5]): 0.65 µg/mL (≈ 1.78 µM)
- MBC (Staphylococcus aureus [5]): 6.25 µg/mL (≈ 17.1 µM)
- MIC (Staphylococcus aureus [5]): 1.56 µg/mL (≈ 4.28 µM)
- IC50 (Plasmodium falciparum [10]): 3.7 µg/mL (≈ 10.2 µM)
- selectivity ratio [11]: 1.3
- IC50 (Cryptococcus neoformans): 40 µg/mL (≈ 110 µM)
- Activity (Vero): Non-toxic
- IC50 (Leishmania donovani): 6 µg/mL (≈ 16.5 µM)
- IC90 (Leishmania donovani): 12 µg/mL (≈ 32.9 µM)
- IC50 (Plasmodium falciparum [12]): 3 µg/mL (≈ 8.23 µM)
- Activity (Aspergillus fumigatus [8]): inactive

SMILES: C[C@@H]1C[C@@H]2c3c(O)cc(-c4cc5ccccc5o4)cc3OC(C)(C)[C@H]2C[C@H]1O [MACHAERIOL D]
- Activity (Candida albicans [1]): inactive
- Activity [3]: inactive
- Activity (Aspergillus fumigatus [2]): inactive
- Activity (Staphylococcus aureus [4]): inactive
- IC50 (Staphylococcus aureus [4]): 30 µg/mL (≈ 79.3 µM)
- IC50 (Staphylococcus aureus [5]): 25 µg/mL (≈ 66.1 µM)
- MIC (Staphylococcus aureus [5]): 50 µg/mL (≈ 132 µM)
- Activity (Cryptococcus neoformans): inactive

SMILES: N=C(N)c1ccc(OCCCCCOc2ccc(C(=N)N)cc2)cc1 [PENTAMIDINE]
- IC50 (Leishmania donovani): 0.42 µg/mL (≈ 1.23 µM)
- IC90 (Leishmania donovani): 1.5 µg/mL (≈ 4.41 µM)
